# A selection: hits, their analogues and other compounds. The true share with any hit is near 3.5%.
# RGS4 act = RGS4 potentiation or activation. HEK293 M3R/inducible RGS4, carbachol calcium flux Fluo4; stronger effect = lower value. B-score at 10 µM. hit rate 0.92% among 310,000. AID 463111;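 active = B-score of the integrated calcium signal more than 4 SD below the library mean, with starting fluorescence not abnormally high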;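 also: negative B-score means reduced calcium response which marks RGS4 activation or potentiation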
#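 Detection: kinetic calcium fluorescence imaging with Fluo4-AM dye, 2 µM / Material: HEK293 cells with stable M3R and inducible RGS4 / Schedule: recording 10 s baseline at 1 Hz, 100 s post-agonist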
# MrgX1 antagonist = antagonists of human MrgX1 receptor | Q96LB2 | MRGX1-HEK293 calcium flux, Fluo-4, BAM8-22 antagonism; stronger effect = lower value | B-score at 10 µM | hit rate 1.3% among 310,000 | AID 588676;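 active = calcium-response B-score plate-corrected more than 3 library SD below zero, starting fluorescence within 5 deviations, no agonist response on first addition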;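 also: peak minus trough fluorescence over baseline after final BAM8-22 challenge near maximal dose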
# Target sequence (Q96LB2 whole entry, looked up): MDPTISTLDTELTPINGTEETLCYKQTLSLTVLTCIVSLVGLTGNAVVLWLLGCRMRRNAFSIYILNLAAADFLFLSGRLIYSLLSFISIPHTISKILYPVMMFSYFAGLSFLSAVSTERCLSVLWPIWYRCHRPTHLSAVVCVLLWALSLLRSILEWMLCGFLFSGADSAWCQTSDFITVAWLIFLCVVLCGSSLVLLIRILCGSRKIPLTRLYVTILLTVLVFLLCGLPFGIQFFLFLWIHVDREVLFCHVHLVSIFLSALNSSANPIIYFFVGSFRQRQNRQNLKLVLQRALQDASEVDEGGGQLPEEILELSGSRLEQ
# MrgX1 PAM = human MrgX1 positive allosteric modulation, primary screen; Q96LB2; B-score at 10 µM; MrgX1-HEK293, Fluo-4 calcium flux, FDSS; stronger effect = higher value; hit rate 0.63% among 310,000;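 active = plate-corrected calcium response at least 3 library SD above typical, normal starting fluorescence, not activating the receptor alone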;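 also: compound read alongside a low EC10 to EC30 dose of BAM8-22 agonist; peak minus trough fluorescence over baseline measured at the second addition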
# MrgX1 agonist = human MrgX1 receptor agonism, primary screen; MrgX1-HEK293 cells, Fluo-4 calcium fluorescence, agonist mode; stronger effect = higher value; Q96LB2; B-score at 10 µM; hit rate 0.44% among 310,000;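 active = calcium response B-score plate-corrected fluorescence ratio at least 3 library SD, with starting fluorescence B-score inside 5 SD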
#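 System – MrgX1-expressing HEK293 cells · Incubation – cells plated overnight, dye loaded 0.5 h 37 °C, 0.5 h room temperature · Technique – kinetic Fluo-4 NW fluorescence of intracellular calcium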
# RGS4 inh = human RGS4 inhibition; HEK293 M3R/RGS4 inducible, Fluo-4 calcium flux; stronger effect = higher value; triggered by carbachol at its EC20; hit rate 0.45% among 310,000; B-score at 10 µM; P49798;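 active = B-score, a plate-corrected calcium signal, over three deviations above library mean, with baseline fluorescence within five deviations of library mean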;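 also: RGS4 expression induced by doxycycline in cells with stable M3 receptor; B-score is computed from the integrated fluorescence ratio over baseline after carbachol; higher B-score means a larger calcium signal and so more RGS4 inhibition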
# Starred values were filed as active, the others as inactive; i = inactive; · = not tested or not shown.
SMILES,RGS4 act,MrgX1 antagonist,MrgX1 PAM,MrgX1 agonist,RGS4 inh
Cc1cc(=O)oc2cc(OCC(=O)OC(C)C(=O)NC3CCCC3)ccc12 (configuration not stated),i,i,i,i,i
Cc1ccccc1CC1(CO)CCCN(C(=O)c2ccccc2N(C)C)C1 (configuration not stated),i,i,i,i,i
NNc1nc(-c2ccccc2Cl)nc2ccccc12,i,i,i,i,i
Cc1nn(-c2ccccc2)c2c1cc1c(=O)n(C)c(=O)nc-1n2-c1ccccc1F,i,i,i,i,i
COC(=O)c1ccc(NC(=S)NCCc2cccc(C)c2)cc1,i,i,i,i,i
COc1ccc(CCn2c(=N)c(S(=O)(=O)c3ccc(Cl)cc3)cc3c(=O)n4ccccc4nc32)cc1,i,-5.5*,i,i,i
c1cc2c(cc1CN1CCN(C3CCCCCC3)CC1)OCO2,-7.6*,i,i,i,i
C=CCN1C(=O)S/C(=C/c2ccc(Sc3nc4ccccc4[nH]3)o2)C1=O,i,-6.8*,i,i,i
COC(=O)Cn1c(=NC(=O)c2ccc(OC)c(OC)c2)sc2cc(OC)ccc21,i,i,i,i,i
N#Cc1ccc(C(=O)OCC(=O)N2CCCC2)cc1,i,i,i,i,i
CS(=O)(=O)c1nc(-c2cccs2)cc(C(F)(F)F)n1,i,i,i,36*,i
CCCCCCCCCCCCN1[C@@H](CC(=O)O)c2cc(F)ccc2S1(=O)=O,-7.7*,i,i,i,i
CN(C(=O)COC(=O)c1cccc(S(=O)(=O)N2CCOCC2)c1)C1CCS(=O)(=O)C1 (configuration not stated),i,-5.4*,i,i,i
CN(CCOc1ccccc1)CC(=O)Nc1ccc(Cl)cc1[N+](=O)[O-],i,i,13*,i,i
COc1cc(/C=N/NC(N)=O)ccc1OC(=O)c1cccs1,i,i,9.5*,i,i
N=C1/C(=C\c2ccc(-c3cc(Cl)cc(Cl)c3)o2)C(=O)N=C2SC=C(c3ccccc3)N12,i,i,i,i,i
COc1ccc(C(=O)N2CCN(c3ccc(N4CCOCC4)nn3)CC2)cc1OC,i,i,i,i,i
C/C(CCC(C)C)=N\Nc1cc(C)c2ccccc2n1,i,i,10*,i,i
O=C1Nc2ccccc2/C1=C/c1cnc(-c2ccccc2)[nH]1,-7*,i,i,i,i
N#C/C(=C\c1c(Cl)cccc1Cl)c1nc2ccccc2[nH]1,i,i,8.7*,i,i
CCc1nnc(SCC(=O)Nc2nc(C)c(C(=O)N(C)C)s2)n1CC,i,i,i,i,i
O=C(CN1C(=O)S/C(=C\c2cc(Cl)c(O)c(Cl)c2)C1=O)Nc1ccccc1,i,i,i,27*,i
Cc1ccc2nc(-c3ccccc3)nc(SC(C)C(=O)NCc3cccs3)c2c1 (configuration not stated),i,-7.3*,i,i,i
CC(C)CC(=O)O/N=C1\C(=O)N(Cc2ccc(Cl)cc2)c2ccc([N+](=O)[O-])cc21,i,i,i,i,6.4*
CCCN(Cc1ccc(N(CC)CC)cc1)CC1CC1,-7.1*,i,i,i,i
SMILES,RGS4 act,MrgX1 antagonist,MrgX1 PAM,MrgX1 agonist,RGS4 inh
O=C(NCCc1ccc(Cl)cc1)c1ccc(Br)s1,i,i,i,i,i
O=C(c1cccc(F)c1)N1CCC(c2nc3ccccc3s2)CC1,i,i,i,i,i
NS(=O)(=O)c1ccc(CCNC(=O)CN2C(=O)COc3ccc(S(=O)(=O)N4CCCC4)cc32)cc1,i,i,i,i,i
COc1ccc(CC(=O)NC(=S)NNC(=O)COc2c(C)cccc2C)cc1,i,i,i,27*,i
COc1ccccc1C(=O)NC(=O)COC(=O)Cn1[nH]c(=O)c2ccccc2c1=O,i,-4.5*,i,i,i
CC1CCCN(C(=O)c2ccc3c(c2NCCO)C(=O)c2ccccc2C3=O)C1 (configuration not stated),i,i,8*,i,i
COc1ccc(-c2cc(-c3ccc(O)cc3)nc(N)c2C#N)cc1OC,i,i,i,i,i
COc1ccc(N(CC(=O)Nc2ccccc2F)S(=O)(=O)c2ccc(OC)c(OC)c2)cc1,i,i,i,i,i

# Screening data: PubChem BioAssay, Johns Hopkins Ion Channel Center
